Assay outcomes as filed in PubChem BioAssay.
RBBP9 inhibitor – human RBBP9 hydrolase inhibition; O75884; recombinant RBBP9, FP-Rh probe fluorescence polarization; inhibition, % at 7.94 µM; 220,000 compounds, 0.2% hits; AID 1515;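 active = inhibition above the campaign mean of all tested compounds plus 3 SD, cut at about 14% in these data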
Target sequence (O75884 whole entry, looked up): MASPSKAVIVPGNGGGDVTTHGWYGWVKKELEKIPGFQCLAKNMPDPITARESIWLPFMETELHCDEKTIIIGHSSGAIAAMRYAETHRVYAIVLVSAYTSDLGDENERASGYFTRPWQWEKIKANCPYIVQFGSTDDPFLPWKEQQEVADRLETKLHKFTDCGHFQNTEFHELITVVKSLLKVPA
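Assay system: recombinant human RBBP9; Reagent: Serine-hydrolase probe FP-Rh, 375 nM pre-mixing; Doses: 7.94 µM single dose, 0.794% DMSO; Incubation: 30 min then 45 min, 25 °C; Detection: fluorescence polarization (mP), excitation 525 nm, emission 598 nm; Evaluation: percent inhibition from mP, scaled between DMSO and no-protein wells.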
MDM2 E3 inh – blocks human Mdm2 ubiquitin ligase activity; Q00987; cell-based MDM2 ubiquitination luciferase reporter, 2 h; 0 = plate control, 100 = twice control, blank-subtracted; signal enhancement, % at 5 µM; 210,000 compounds, 0.11% hits; AID 1230;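 active = signal enhancement of 30% or more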;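 note: luminescence tracks abundance of the self-degrading MDM2-luciferase fusion protein; higher signal means inhibition of MDM2 E3 ligase activity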
Target sequence (Q00987 whole entry, looked up, the tested form may be a part): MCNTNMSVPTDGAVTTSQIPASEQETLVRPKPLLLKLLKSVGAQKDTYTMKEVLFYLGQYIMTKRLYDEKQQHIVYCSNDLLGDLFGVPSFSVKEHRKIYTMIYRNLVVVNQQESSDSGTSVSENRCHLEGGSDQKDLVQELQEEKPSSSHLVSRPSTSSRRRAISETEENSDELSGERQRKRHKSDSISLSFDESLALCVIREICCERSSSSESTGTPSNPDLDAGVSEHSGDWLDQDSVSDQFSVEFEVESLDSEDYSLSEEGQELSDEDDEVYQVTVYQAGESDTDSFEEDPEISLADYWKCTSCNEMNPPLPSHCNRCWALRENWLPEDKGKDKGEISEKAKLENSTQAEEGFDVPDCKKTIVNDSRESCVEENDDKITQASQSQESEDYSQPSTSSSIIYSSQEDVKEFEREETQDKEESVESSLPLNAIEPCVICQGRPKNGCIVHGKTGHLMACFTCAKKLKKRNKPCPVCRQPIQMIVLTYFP
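Timing – 2 h compound exposure at 37 °C · Assay system – mammalian cells stably expressing self-ubiquitinating, self-degrading MDM2 E3–luciferase fusion · Amount – 2000 cells seeded into each well · Measure – % luminescence enhancement versus blank-corrected plate control mean · Measured by – SteadyLite luminescence, 15 min reagent step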
Insulin prom up – MIN6 insulin promoter up-regulation | AID 1625 | z-score at 5 µM | MIN6 insulin promoter-GFP reporter, high-content imaging; hits give high values | 190,000 compounds, 0.3% hits;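 active = z-score above 3 at 5 µM with at least 500 cells counted in the well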
Hsp70 activator – transcriptional activators of Hsp70. HeLa Hsp70 promoter luciferase reporter, luminescence; scaled: vehicle 0, proteasome-inhibitor control 100%. activation, % at 10 µM. 200,000 compounds, 0.04% hits. AID 1203;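 active = activation above the mean across all tested compounds plus 3 SD, cutoff set per campaign, cut at about 5.5% in these data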
Wee1 degr inh – inhibitors of human Wee1 degradation. P30291. HeLa Luc-Wee1K328M stability, luciferase luminescence; 100% = proteasome inhibitor MG132 effect. reporter increase, % at 5 µM. 220,000 compounds, 1.2% hits. AID 1321;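 active = activation above the mean of all tested compounds plus 3 SD, set per screening run, cut at about 8.8% in these data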;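 note: cells exposed to compound for 20 h before luminescence read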
INS promoter inh – TRM-6 insulin promoter activity inhibition | TRM-6 cells, insulin promoter-eGFP reporter, imaging; reporter expression induced with tamoxifen | inhibition, % at 2 µM | 130,000 compounds, 0.9% hits | AID 1273;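 active = inhibition above the mean plus 3 SD, with well images judged a real hit on visual review, cut at about 60% in these data, passing the limit was not always enough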
Hits are given with their value; – = inactive; · = no result given; ! = not active in a repeat. Hits are enriched below; roughly 2.2% of the tested compounds scored in any of these assays.

SMILES	RBBP9 inhibitor	MDM2 E3 inh	Insulin prom up	Hsp70 activator	Wee1 degr inh	INS promoter inh
COc1nc(Oc2ccc(=O)[nH]n2)nc(N2CCOCC2)n1	–	–	–	–	–	–
CCCOc1ccc(C2/C(=C(\O)c3c(C)[nH]c(C(=O)OC)c3C)C(=O)C(=O)N2CCN(C)C)cc1 (stereo not given)	–	–	·	–	–	85
COc1ccc2nc(SCC(=O)Nc3ccccc3)[nH]c2c1	–	–	–	–	–	–
O=C(CCCc1ccccc1)N1CCc2ccccc21	–	–	–	–	9.8	–
CC(C)n1c(NCc2cccs2)nc2ccccc21	–	–	–	–	8.8	·
CC(NC(=O)C12CC3(C)CC(C)(CC(C)(C3)C1)C2)C(=O)O (stereo not given)	–	–	–	–	–	71
COc1ccccc1N(Cc1ccccc1)S(=O)(=O)c1cc(C(=O)O)ccc1Cl	–	–	–	–	–	·
CC(C)(C)Nc1nc(Oc2ccc(=O)[nH]n2)nc(N2CCOCC2)n1	–	–	–	–	9.6	–
O=C(Cn1nnc(-c2cccs2)n1)N1c2ccccc2Sc2ccc(C(F)(F)F)cc21	–	·	·	–	–	80
O=C(NCc1ccccc1)C(=O)NCC(c1ccco1)N1CCOCC1 (stereo not given)	–	–	–	–	–	·
Cn1cc(/C=C2/SC(=O)N(c3ccccc3)C2=O)c2ccccc21	–	–	–	–	–	·
CCc1nnc(NC(=O)CSc2nc(C)c3c(c2C#N)CCCC3)s1	–	–	–	–	–	84.6
Nc1c2c(nc3ccc(Br)cc13)N(Cc1ccccc1)CC2	–	–	·	–	–	69
CCOC(=O)C1=C(N)n2c(s/c(=C\c3cccnc3)c2=O)=C(C(=O)OCC)C1c1cccnc1 (stereo not given)	·	·	–	·	·	·
COc1ccc2nc(NC(=O)c3cccs3)sc2c1	–	–	–	·	9.5	·
Cc1ccc(/C=[N+](\[O-])c2ccc(N(C)C)cc2)c2nsnc12	–	–	·	–	–	·
C=CCNC(=O)COC(=O)c1ccc(C)c(NC(=O)c2ccco2)c1	–	–	–	–	–	72.7
CC(C)OC(=O)c1c2c(n3ccccc13)C(=O)c1ccccc1C2=O	–	–	12	–	–	·
CCOc1ccc(NC(=O)c2cnccn2)cc1	–	–	–	–	–	94
COc1cc(OC)cc(C(=O)NCCOC23CC4CC(CC(C4)C2)C3)c1	–	–	–	–	9.4	·
CCc1nnc(NC(=O)CSc2nnc(Cc3ccccc3)n2-c2ccccc2)s1	–	–	–	–	–	82
CCOc1ccc(CCN2C(=O)C3C4C=CC(C4)C3C2=O)cc1OCC (stereo not given)	–	–	–	–	–	·
CC(=O)NC(CC(=O)OCC(=O)c1c(N)n(C)c(=O)n(C)c1=O)c1ccccc1 (stereo not given)	–	–	–	–	–	·
C=C(C)CSc1nc2ncccc2[nH]1	–	–	–	–	–	71
Cc1cccc(NC(=O)COc2ccc(Br)cc2/C=N/O)c1	–	–	–	–	9.4	–
SMILES	RBBP9 inhibitor	MDM2 E3 inh	Insulin prom up	Hsp70 activator	Wee1 degr inh	INS promoter inh
COc1ccc(OC)c(/C=C2\SC(=S)N(C(C(=O)O)c3ccccc3)C2=O)c1 (stereo not given)	–	–	–	·	9.7	·
O=C(CSc1nnc2ccccn12)NCc1ccco1	–	–	–	–	–	71
NC(=O)COC(=O)c1ccc(-c2ccc(O)cc2)cc1	–	–	–	·	9.8	·
CCOC(=O)C1CCN(CC(=O)c2c(C)[nH]c3ccccc23)CC1	–	–	–	–	–	–
Cc1cccc(NC(=O)CSc2nnc(Cc3ccccc3)o2)c1	–	–	–	–	–	–
NNc1ccc2c(C(F)(F)F)cc(C(F)(F)F)nc2n1	–	–	–	–	–	–
CC(=O)c1c(COC(=O)c2cccc(C)c2)nc2ccccc2[n+]1[O-]	–	–	–	·	–	·
NC(=O)CSc1nnc(-c2ccncc2)n1CCc1ccccc1	–	–	–	–	–	·
Fc1ccccc1NC(=S)N/N=C/c1ccccc1Br	–	·	–	–	11	–
O=C(NCC1CCCO1)c1ccccn1 (stereo not given)	–	–	·	–	–	75
CCOC(=O)COC(=O)c1ccc(O)cc1	–	–	–	–	–	–
Cc1ncsc1C(=O)Nc1nc2c(s1)CC(C)CC2 (stereo not given)	–	–	–	–	9.6	·
CC1CCc2c(sc(Nc3nc4c(F)cccc4s3)c2C(N)=O)C1 (stereo not given)	–	–	–	–	–	·
CCOC(=O)CN1C(=N)N(c2nc(NC(C)C)nc(NC(C)C)n2)CC1=O	–	·	–	–	–	–
COc1cccc(C(=O)C2CCCN(Cc3cccc(-n4nc(C)cc4C)c3)C2)c1 (stereo not given)	–	–	–	–	–	·
CCOC(=O)c1cnc(SCCc2ccccc2)nc1N	–	·	–	–	–	–
COc1ccccc1NC(=O)Cn1nnc(-c2ccccc2NC(=O)c2cnccn2)n1	–	–	–	–	–	–
Cc1sc2ncnc(NCCCN3CCCC3=O)c2c1C	–	–	–	–	–	·
O=C1COc2cccnc2N1	–	–	–	–	9.4!	·
Cc1onc(-c2c(Cl)cccc2Cl)c1C(=O)N=C(N)N1CCCC1	–	–	–	·	–	·
CSc1nsc(/C=C/Nc2ccc(F)cc2)c1C#N	–	35	–	–	–	–
COC(=O)C1=C(C)NC(=O)/C1=C\c1cc(C)n(-c2ccccc2C)c1C	–	–	–	–	–	71
Cc1nn(CC(=O)NCc2ccc(Cl)cc2)c(C)c1[N+](=O)[O-]	–	–	–	–	–	–
CCCCNc1nc2ccccc2[nH]1	–	–	–	–	–	100.0
Cc1cc(C(=O)Oc2cccnc2)ccc1[N+](=O)[O-]	–	–	–	–	–	83
SMILES	RBBP9 inhibitor	MDM2 E3 inh	Insulin prom up	Hsp70 activator	Wee1 degr inh	INS promoter inh
COc1ccc(NC(=O)C/C(C)=N/NC(=O)C(=O)NC(C)C)c(OC)c1	–	–	–	–	9.7	–
Cc1cccc(N/C(N)=N/c2nc(CSc3ccc(Cl)cc3)cc(=O)[nH]2)c1	–	–	–	·	11	·
CCOC(=O)c1cc(-c2ccc(Cl)cc2)nc2c1c(=O)[nH]c(=O)n2CCOC	–	–	–	–	–	–
Cc1cc(O)ccc1C1(c2ccc(O)cc2C)OC(=O)c2ccccc21	–	–	·	–	–	–
CCCCc1n(CC(=O)c2ccc(Cl)cc2)c2ccccc2[n+]1C	–	–	–	–	–	–
Cn1c(=O)cc(SCC(=O)N2CCN(c3ccccc3)CC2)c2ccccc21	–	–	–	–	–	85
